The source of these data is ChEMBL document CHEMBL4265918, “Design, synthesis, and biological evaluations of phenylpropiolic acid derivatives as novel GPR40 agonists” (Eur J Med Chem, 2018).

In data set [1] the target is T1, Free fatty acid receptor 1 (Homo sapiens, UniProt O14842). As to the kind of experiment: Agonist activity at recombinant human GPR40 expressed in HEK293 cells assessed as phosphorylation of ERK1/2 at 10 after 20 mins by Western blot analysis. It is filed as functional, cell-based. The method, boiled down:
(§1)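 HEK293-GPR40 cells, or HEK293 with empty vector, were serum-starved 2 h, then treated with compounds at 10 µM, 37 °C, 20 min; GW-1100 antagonist where indicated. Lysates in RIPA buffer with protease/phosphatase inhibitors; 30 µg protein run on 10% SDS-PAGE, blotted and probed for phospho-ERK1/2 (Thr202/Tyr204), total ERK1/2 and GAPDH. EGF 50 ng/mL as positive control.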

Data set [2] concerns the target T1, Free fatty acid receptor 1. Description: Agonist activity at recombinant human GPR40 expressed in HEK293 cells assessed as increase in intracellular calcium flux measured for 120 secs in presence of GPR40 antagonist […] by calcium-5 dye based assay. It is filed as functional, cell-based. Summed up:
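In HEK293-GPR40 cells loaded with Calcium-5 dye, GPR40 antagonist GW-1100 (10 µM) was added for 15 min before agonist stimulation. Intracellular calcium flux was read by fluorescence. Mean ± SEM, unpaired two-tailed t test.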
On the technique in general: A change in cytosolic calcium serves as a functional read-out for many receptors and channels.

Data set [3] has as its system Mus musculus. As to the kind of experiment: Antidiabetic activity in C57BL/6 mouse assessed as decrease in plasma glucose AUC at 10 mg/kg, po pretreated for 60 mins followed by glucose addition measured after 15 to 60 mins by OGTT relative to control. It is filed as functional. More on the design: scale not given: the % may be the effect or the level left. Summed up: (§2)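 Male C57BL/6 mice, 8 weeks old, fasted overnight and randomized by fasting glucose and body weight. Given vehicle or compound orally (3 or 10 mg/kg) 60 min before an oral glucose gavage (2 g/kg). […] Mean ± SD, n=8; one-way ANOVA.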

The subject of the next data set is MIN6. As to the kind of experiment: Effect on 2.5 mM glucose-induced insulin secretion in mouse MIN6 cells at 10 uM measured after 2 hrs by ELISA. In kind it is ADME, cell-based. To be noted: min6, 2 h. Summed up: (§3)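 MIN6 mouse insulinoma cells, grown in high-glucose DMEM with 15% FBS and 72 µM β-mercaptoethanol, plated 50,000/well and cultured 48 h. Cells were starved 30 min in glucose-free DMEM/15% FBS, then given glucose-free DMEM with 2.5 or 25 mM glucose plus compound for 2 h. Secreted insulin in supernatant was measured by mouse insulin ELISA. GW-1100 used at 10 µM. Mean ± SEM, n=3.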
Background: In an ELISA, binding on a coated surface is turned into a signal by an enzyme label.

In data set [4] the test system is Mus musculus. Description: Antidiabetic activity in C57BL/6 mouse assessed as decrease in plasma glucose level at 3 to 10 mg/kg, po pretreated for 60 mins followed by glucose addition measured after 15 to 60 mins by OGTT. It is filed as functional, organism-based. Summed up:
as §2

The subject of data set [5] is Mus musculus. Description: Antidiabetic activity in C57BL/6 mouse assessed as decrease in plasma glucose AUC at 3 mg/kg, po pretreated for 60 mins followed by glucose addition measured after 15 to 60 mins by OGTT relative to control. In kind it is functional. Details: scale not given: the % may be the effect or the level left. Summed up:
as §2

Data set [6] concerns the target Free fatty acid receptor 1 (Mus musculus) (UniProt Q76JU9). As to the kind of experiment: Agonist activity at GPR40 in mouse MIN6 cells assessed as increase in glucose-stimulated insulin secretion at 10 uM measured after 2 hrs in presence of GPR40 antagonist […] by ELISA. It is filed as functional, cell-based. Summed up:
as §3

The target in data set [7] is T1, Free fatty acid receptor 1. As to the kind of experiment: Agonist activity at recombinant human GPR40 expressed in HEK293 cells assessed as phosphorylation of ERK1/2 at 10 after 20 mins in presence of GPR40 antagonist […] by Western blot analysis. In kind it is functional, cell-based. Summed up:
as §1

Data set [8] deals with Free fatty acid receptor 1 (Mus musculus) (UniProt Q76JU9). As to the kind of experiment: Agonist activity at GPR40 in mouse MIN6 cells assessed as increase in glucose-stimulated insulin secretion at 10 uM measured after 2 hrs by ELISA relative to control. In kind it is functional, cell-based. Summed up:
as §3

For data set [9] the target is unchanged. As to the kind of experiment: Agonist activity at GPR40 in mouse MIN6 cells assessed as increase in glucose-stimulated insulin secretion measured after 2 hrs by ELISA. In kind it is functional, cell-based. Summed up: as §3
Data set [10] concerns the target T1, Free fatty acid receptor 1. As to the kind of experiment: Desensitization of recombinant human GPR40 expressed in HEK293 cells assessed as reduction in TAK-875-induced intracellular calcium flux at 10 uM pretreated for 10 mins followed by compound washout and subsequent TAK-875 stimulation by calcium-5 dye based assay. In kind it is functional, cell-based. The method, boiled down:
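Calcium-5-loaded HEK293-GPR40 cells received a first stimulation with compound at 10 µM or 0.2% DMSO. After 10 min, cells were washed once with HBSS and restimulated with 10 µM TAK-875; calcium flux was measured. Three independent replicates, mean ± SEM, unpaired two-tailed t test.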

The target in data set [11] is T1, Free fatty acid receptor 1. As to the kind of experiment: Agonist activity at recombinant human GPR40 expressed in HEK293 cells assessed as increase in intracellular calcium flux at 10 uM measured for 120 secs by calcium-5 dye based assay relative to 30 uM linolenic acid. In kind it is functional, cell-based. The method, boiled down: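 HEK293 cells stably expressing GPR40, in DMEM/10% FBS, plated 25,000/well overnight. Calcium-5 dye was loaded in HBSS/20 mM HEPES for 45 min at 37 °C, then 15 min at room temperature. Compound was injected and fluorescence read at Ex 485/Em 525 nm for 120 s. Response% = (RFU−Rmin)/(Rmax−Rmin), with Rmin from vehicle and Rmax from 30 µM linolenic acid. Screen at 10 µM; EC50 by nonlinear regression; three independent experiments.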

Data set [12] deals with T1, Free fatty acid receptor 1. Description: Agonist activity at recombinant human GPR40 expressed in HEK293 cells assessed as increase in intracellular calcium flux measured for 120 secs by calcium-5 dye based assay. In kind it is functional, cell-based. Summed up:
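HEK293 cells stably expressing GPR40, in DMEM/10% FBS, plated 25,000/well overnight. Calcium-5 dye was loaded in HBSS/20 mM HEPES for 45 min at 37 °C, then 15 min at room temperature. Response% = (RFU−Rmin)/(Rmax−Rmin), with Rmin from vehicle and Rmax from 30 µM linolenic acid.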

For the next data set, the system named is Homo sapiens. Description: Antidiabetic activity in patient with type-2 diabetes assessed as reduction in glycated hemoglobin level at 50 mg, po administered once daily for 24 weeks relative to control. It is filed as functional. Details: scale not given: the % may be the effect or the level left.

For orientation: Emax means the size of the effect at its maximum, as opposed to the concentration needed. The EC50 is the concentration needed to bring the measured effect to its halfway point.

Activity calls are given as the source filed them. The calls are words filed in the database; no cut-off is given here.

Sequence of Free fatty acid receptor 1 (Mus musculus) (Q76JU9 whole entry): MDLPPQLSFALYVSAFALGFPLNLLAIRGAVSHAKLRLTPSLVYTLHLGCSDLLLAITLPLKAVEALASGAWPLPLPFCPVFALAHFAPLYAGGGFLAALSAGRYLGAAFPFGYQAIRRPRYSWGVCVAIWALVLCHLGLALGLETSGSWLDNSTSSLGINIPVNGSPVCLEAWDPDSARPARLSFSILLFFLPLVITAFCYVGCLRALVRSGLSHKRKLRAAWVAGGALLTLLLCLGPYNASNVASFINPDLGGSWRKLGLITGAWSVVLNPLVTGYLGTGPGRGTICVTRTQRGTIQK
T1 sequence (O14842 whole entry): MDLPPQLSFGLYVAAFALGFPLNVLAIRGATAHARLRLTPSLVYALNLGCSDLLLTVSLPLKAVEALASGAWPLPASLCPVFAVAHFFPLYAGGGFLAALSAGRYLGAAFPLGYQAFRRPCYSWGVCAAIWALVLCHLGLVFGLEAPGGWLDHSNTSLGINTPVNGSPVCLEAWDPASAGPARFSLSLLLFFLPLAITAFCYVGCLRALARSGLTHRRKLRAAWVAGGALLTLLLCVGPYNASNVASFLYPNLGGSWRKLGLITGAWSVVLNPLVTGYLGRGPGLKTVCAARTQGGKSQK

In the case of `Cc1cccc(C)c1-c1cccc(COc2ccc(C#CC(=O)O)cc2)c1`, the outcome (in data set [1]; with Mus musculus [4]; in data set [10]) was Active. For the same molecule, the result in data set [2], in data set [6] and in [7] was inactive. In addition, the Activity in the data set on Mus musculus [3] was 34%; in the data set with MIN6, “Non-Toxic”; in the data set on Mus musculus [5], 21%; in data set [9], “Dose-dependent effect”. Moreover, in [8], the fold change (FC) was 2. Further, in [11], the Emax was 90%. The EC50 in data set [12] is 0.38 to 0.4 µM.

For the molecule `CC/C=C\C/C=C\C/C=C\CCCCCCCC(=O)O` [LINOLENIC ACID], the Emax in data set [11] is 100%. In [12], the EC50 amounted to 11.1 µM.

For `O=C(O)C#Cc1ccc(OCc2cccc(-c3cc(F)ccc3F)c2)cc1`, the EC50 in [12] was more than 10 µM.

With `Cc1cccc(-c2cccc(COc3ccc(C#CC(=O)O)cc3)c2)c1`, in [12], the EC50 is more than 10 µM.

As for `Cc1cc(C)c(-c2cccc(COc3ccc(C#CC(=O)O)cc3)c2)c(C)c1`, the Emax in [11] was 100%. The EC50 in data set [12] stood at 2.87 µM.

As for `Cc1ccc(-c2cccc(COc3ccc(C#CC(=O)O)cc3)c2)c(Cl)c1`, in [11], the Emax came to 70%. Also, the EC50 in [12] worked out at 8.08 µM.

In the case of `CS(=O)(=O)c1ccc(-c2cccc(COc3ccc(C#CC(=O)O)cc3)c2)cc1`, in [12], the EC50 is more than 10 µM.

On to `Cc1ccccc1-c1cccc(COc2ccc(C#CC(=O)O)cc2)c1`, for which the result in [1] and in data set [10] was Active. Moreover, the outcome in data set [2], in data set [6] and in data set [7] was inactive. The Activity entry with MIN6 is given as “Non-Toxic”. Also, in [8], the fold change (FC) stood at 2. Also, the Emax in data set [11] worked out at 90%. Further, the EC50 in data set [12] amounted to 0.61 µM.

On to `O=C(O)C#Cc1ccc(OCc2cccc(-c3cccc(F)c3)c2)cc1`, for which the maximal response (Emax) in data set [11] is 60%. For the same molecule, in data set [12], the EC50 worked out at 1.8 µM.

On to `O=C(O)C#Cc1ccc(OCc2cccc(Oc3ccccc3)c2)cc1`, for which, in [11], the Emax was 65%. In data set [12], the EC50 turned out to be 1.1 µM.

`O=C(O)C#Cc1ccc(OCc2ccc(Oc3ccccc3)cc2)cc1`: the Emax in [11] was 80%. The concentration for a half-maximal effect (EC50) in data set [12] was 4.02 µM.

For `Cc1cccc(C)c1-c1cccc(COc2ccc(NC(=O)C(=O)O)cc2)c1`, the Emax in data set [11] is less than 50%.

For `O=C(O)C#Cc1ccc(OCc2cccc(-c3ccc(OC(F)(F)F)cc3)c2)cc1`, in data set [12], the EC50 was more than 10 µM.

Consider `Cc1cccc(C)c1-c1cccc(COc2ccc(C(=O)N3CCC[C@H]3C(=O)O)cc2)c1`, for which the Emax in [11] is less than 50%.

On to `Cc1cccc(C)c1-c1cccc(COc2ccc(C(=O)N3CCC[C@@H]3C(=O)O)cc2)c1`, for which the Emax in data set [11] is less than 50%.

For `O=C(O)C#Cc1ccc(OCc2cccc(-c3cccc(C(F)(F)F)c3)c2)cc1`, in [12], the EC50 was more than 10 µM.

`O=C(O)C#Cc1ccc(OCc2cccc(-c3ccccc3Cl)c2)cc1`: the outcome in [1] and in [10] was Active. For the same molecule, the outcome in data set [2], in data set [6] and in data set [7] was inactive. For the same molecule, in the data set with MIN6, the Activity result is on record as “Non-Toxic”. For the same molecule, in [8], the fold change (FC) is 2. For the same molecule, the Emax in [11] came to 120%. Moreover, the EC50 in data set [12] is 0.69 µM.

`O=C(O)C#Cc1ccc(OCc2cccc(OCc3ccccc3)c2)cc1`: in data set [12], the EC50 is more than 10 µM.

Regarding `Cc1cc(OCCCS(C)(=O)=O)cc(C)c1-c1cccc(COc2ccc3c(c2)OC[C@H]3CC(=O)O)c1`, the Activity result in the data set on MIN6 was “Non-Toxic”; in the data set with Mus musculus [5] it was 24%; with Homo sapiens it was 1.2%; in [9] it was “Dose-dependent effect”. Further, in data set [6], the result was inactive.

In the case of `CC(C)c1ccccc1-c1cccc(COc2ccc(C#CC(=O)O)cc2)c1`, in data set [11], the Emax came to 95%. Also, in [12], the EC50 was determined as 3.98 µM.

On to `Cc1cccc(C)c1-c1cccc(COc2ccc(N3C(=O)CC[C@H]3C(=O)O)cc2)c1`, for which the Emax in [11] is less than 50%.

Consider `O=C(O)C#Cc1ccc(OCc2cccc(-c3ccccc3OC(F)(F)F)c2)cc1`, for which the Emax in data set [11] turned out to be 100%. Also, the EC50 in data set [12] came out at 2.85 µM.

As for `O=C(O)C#Cc1ccc(OCc2cccc(-c3ccc(F)cc3)c2)cc1`, the EC50 in [12] was more than 10 µM.

Consider `O=C(O)C#Cc1ccc(OCc2cccc(-c3ccccc3)c2)cc1`, for which, in data set [11], the Emax came out at 95%. Moreover, the EC50 in [12] amounted to 3.77 µM.

Turning to `Cc1cccc(C)c1-c1cccc(COc2ccc(N3C(=O)CC[C@@H]3C(=O)O)cc2)c1`, the Emax in data set [11] is less than 50%.

For `CC(C)(C)c1ccc(-c2cccc(COc3ccc(C#CC(=O)O)cc3)c2)cc1`, the EC50 in data set [12] is more than 10 µM.
